Reference: ChEMBL document CHEMBL1144458, “Aminothiazole inhibitors of HCV RNA polymerase” (Bioorg Med Chem Lett, 2005)

Legend:
[1] = target: RNA-directed RNA polymerase (Hepacivirus hominis, UniProt O39930); assay: Inhibitory concentration against RNA dependent RNA polymerase nonstructural protein 5B of hepatitis C virus
Method in brief: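 HCV NS5B D55 construct (6 nM), scintillation proximity assay: biotinylated oligoG12/polyC template-primer with GTP plus [3H]-GTP, in 20 mM HEPES pH 7.3, 7.5 mM DTT, 10 mM MgCl2, 60 mM NaCl, BSA, and RNasin, for 50 min at room temperature. Stopped with streptavidin SPA beads plus 100 mM EDTA; incorporated label counted. IC50 from single experiments over 11 serial 2-fold dilutions.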

Cytochrome P450 2D6 = Cytochrome P450 2D6 (Homo sapiens, UniProt P10635); assay: Inhibitory concentration against Cytochrome P450 2D6; type: ADME
Cytochrome P450 3A4 = Cytochrome P450 3A4 (Homo sapiens, UniProt P08684); assay: Inhibitory concentration against Cytochrome P450 3A4; type: ADME
[2] = Permeability determined in Caco-2 experiment; type: ADME; conditions: human, read-out: Permeability
[3] = Clearance rate from human hepatocytes; type: ADME, Liver, Hepatocyte

Sequence of RNA-directed RNA polymerase (O39930 whole entry): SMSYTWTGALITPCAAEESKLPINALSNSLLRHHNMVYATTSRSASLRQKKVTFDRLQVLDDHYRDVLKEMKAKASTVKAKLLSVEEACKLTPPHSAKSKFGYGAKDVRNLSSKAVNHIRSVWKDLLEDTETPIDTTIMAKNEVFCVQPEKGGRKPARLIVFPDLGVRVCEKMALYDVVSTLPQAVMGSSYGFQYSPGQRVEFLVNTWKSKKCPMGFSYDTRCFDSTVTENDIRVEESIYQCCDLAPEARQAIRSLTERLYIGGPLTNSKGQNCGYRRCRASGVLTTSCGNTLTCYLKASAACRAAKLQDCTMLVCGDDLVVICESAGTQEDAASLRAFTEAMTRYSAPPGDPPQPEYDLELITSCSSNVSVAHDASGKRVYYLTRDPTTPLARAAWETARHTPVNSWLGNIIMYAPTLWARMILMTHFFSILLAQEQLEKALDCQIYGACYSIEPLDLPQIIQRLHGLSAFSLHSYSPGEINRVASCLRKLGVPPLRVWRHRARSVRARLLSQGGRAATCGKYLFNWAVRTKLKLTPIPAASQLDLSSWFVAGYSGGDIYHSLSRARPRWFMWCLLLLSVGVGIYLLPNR
Sequence of Cytochrome P450 3A4 (P08684 whole entry): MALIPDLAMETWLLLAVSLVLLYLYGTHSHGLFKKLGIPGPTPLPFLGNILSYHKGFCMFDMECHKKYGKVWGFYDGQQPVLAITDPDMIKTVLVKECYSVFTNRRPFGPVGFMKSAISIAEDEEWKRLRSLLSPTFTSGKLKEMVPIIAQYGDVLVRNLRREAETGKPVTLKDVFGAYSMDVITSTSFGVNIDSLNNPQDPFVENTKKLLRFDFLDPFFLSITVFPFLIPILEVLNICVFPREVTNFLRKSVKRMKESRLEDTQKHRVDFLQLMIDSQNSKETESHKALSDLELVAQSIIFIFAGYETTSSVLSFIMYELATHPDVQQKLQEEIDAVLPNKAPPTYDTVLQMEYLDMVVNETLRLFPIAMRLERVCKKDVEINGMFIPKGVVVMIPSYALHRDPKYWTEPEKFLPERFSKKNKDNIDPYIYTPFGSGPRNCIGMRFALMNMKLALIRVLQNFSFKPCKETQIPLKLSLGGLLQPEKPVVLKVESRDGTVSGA
Sequence of Cytochrome P450 2D6 (P10635 whole entry): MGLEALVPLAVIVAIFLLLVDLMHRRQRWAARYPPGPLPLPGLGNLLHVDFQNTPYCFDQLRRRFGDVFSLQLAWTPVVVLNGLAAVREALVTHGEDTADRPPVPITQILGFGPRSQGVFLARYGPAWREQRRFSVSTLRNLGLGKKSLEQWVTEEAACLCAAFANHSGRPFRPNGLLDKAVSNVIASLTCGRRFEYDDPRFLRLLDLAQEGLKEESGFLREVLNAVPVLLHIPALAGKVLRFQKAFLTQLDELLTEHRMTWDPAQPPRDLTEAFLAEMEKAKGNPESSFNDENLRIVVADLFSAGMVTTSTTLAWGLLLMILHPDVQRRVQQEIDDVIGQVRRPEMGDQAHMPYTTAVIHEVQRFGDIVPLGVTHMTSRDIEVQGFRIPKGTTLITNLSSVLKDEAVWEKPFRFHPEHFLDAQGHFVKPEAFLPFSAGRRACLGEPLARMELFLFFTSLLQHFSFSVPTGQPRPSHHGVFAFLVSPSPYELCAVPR

IC50 [1] | Compound | other results
8.5 µM | COc1ccccc1COc1ccc(C(=O)N(c2ncc(C(=O)O)s2)C2CCCCC2)cc1 | 
6.5 µM | O=C(O)c1cnc(N(C(=O)c2ccc(OCc3cccc(F)c3)cc2)C2CCCCC2)s1 | 
8.5 µM | COc1ccccc1Oc1ccc(C(=O)N(c2ncc(C(=O)O)s2)C2CCCCC2)cc1 | 
4.4 µM | O=C(O)c1cnc(N(C(=O)c2ccc(Oc3cccc(C(F)(F)F)c3)cc2)C2CCCCC2)s1 | 
13 µM | O=C(O)c1cnc(N(C(=O)c2ccc(Oc3ccccc3)cc2)C2CCSCC2)s1 | 
15 µM | O=C(O)c1cnc(N(C(=O)c2ccc(OCc3ccccn3)cc2)C2CCCCC2)s1 | 
2.8 µM | O=C(O)c1cnc(N(C(=O)c2ccc(Oc3cccc(Cl)c3)cc2)C2CCCCC2)s1 | 
3.1 µM | COc1cccc(Oc2ccc(C(=O)N(c3ncc(C(=O)O)s3)C3CCCCC3)cc2)c1 | 
4.2 µM | O=C(O)c1cnc(N(C(=O)c2ccc(Oc3ccc(Cl)cc3)cc2)C2CCCCC2)s1 | 
10 µM | O=C(O)c1csc(N(C(=O)c2ccc(Oc3ccccc3)cc2)C2CCCCC2)n1 | 
3.9 µM | O=C(O)c1cnc(N(C(=O)c2ccc(OCc3ccc(F)cc3)cc2)C2CCCCC2)s1 | 
1.4 µM | O=C(O)c1cnc(N(C(=O)c2ccc(OCc3cccc(C(F)(F)F)c3)cc2)C2CCCCC2)s1 | IC50 (Cytochrome P450 2D6): > 30 µM; IC50 (Cytochrome P450 3A4): > 30 µM; Papp [2]: 14.7 ×10⁻⁶ cm/s; CL [3]: 5 lL/min/million
4 µM | O=C(O)c1cnc(N(C(=O)c2ccc(OCc3ccccc3F)cc2)C2CCCCC2)s1 | 
2.6 µM | O=C(O)c1cnc(N(C(=O)c2ccc(Oc3ccc(Cl)c(Cl)c3)cc2)C2CCCCC2)s1 | 
7 µM | O=C(O)c1cnc(N(C(=O)c2ccc(OCc3cccs3)cc2)C2CCCCC2)s1 | 
6.5 µM | O=C(O)c1cnc(N(C(=O)c2ccc(OCc3ccccc3)cc2)C2CCCCC2)s1 | 
3.5 µM | COc1ccc(Oc2ccc(C(=O)N(c3ncc(C(=O)O)s3)C3CCCCC3)cc2)cc1OC | 
5.5 µM | O=C(O)c1cnc(N(C(=O)c2ccc(OC3CCCCC3)cc2)C2CCCCC2)s1 | 

IC50 [1] | Compound | other results
5.1 µM | O=C(O)c1cnc(N(C(=O)c2ccc(OCc3ccccc3C(F)(F)F)cc2)C2CCCCC2)s1 | 
3.2 µM | COc1cccc(COc2ccc(C(=O)N(c3ncc(C(=O)O)s3)C3CCCCC3)cc2)c1 | 
7 µM | O=C(O)c1cnc(N(C(=O)c2ccc(Oc3ccccc3)cc2)C2CCCCC2)s1 | 
5.2 µM | O=C(O)c1cnc(N(C(=O)c2ccc(Oc3cccc(OC(F)(F)F)c3)cc2)C2CCCCC2)s1 | 
6 µM | C[C@@H]1C[C@@H](N(C(=O)c2ccc(Oc3ccccc3)cc2)c2ncc(C(=O)O)s2)CC(C)(C)C1 (single isomer, unassigned) | 
5.5 µM | C[C@@H]1C[C@@H](N(C(=O)c2ccc(Oc3ccccc3)cc2)c2nc(C(=O)O)cs2)CC(C)(C)C1 (single isomer, unassigned) | 
6.1 µM | C[C@H]1CCCC[C@@H]1N(C(=O)c1ccc(Oc2ccccc2)cc1)c1ncc(C(=O)O)s1 (single isomer, unassigned; cis) | 
9.4 µM | C[C@H]1CCCC[C@@H]1N(C(=O)c1ccc(Oc2ccccc2)cc1)c1ncc(C(=O)O)s1 (single isomer, unassigned; trans) | 
3.4 µM | CC(C)(C)[C@H]1CC[C@H](N(C(=O)c2ccc(Oc3ccccc3)cc2)c2ncc(C(=O)O)s2)CC1 (stereo in doubt; cis) | 
6.6 µM | C[C@H]1CC[C@H](N(C(=O)c2ccc(Oc3ccccc3)cc2)c2ncc(C(=O)O)s2)CC1 (stereo in doubt; cis) | 
2.8 µM | CC(C)(C)[C@H]1CC[C@@H](N(C(=O)c2ccc(Oc3ccccc3)cc2)c2nc(C(=O)O)cs2)CC1 (stereo in doubt; cis) | 
7.6 µM | C[C@@H]1CCCC[C@H]1N(C(=O)c1ccc(Oc2ccccc2)cc1)c1nc(C(=O)O)cs1 (stereo in doubt; cis) | 
5.7 µM | C[C@H]1CC[C@@H](N(C(=O)c2ccc(Oc3ccccc3)cc2)c2nc(C(=O)O)cs2)CC1 (stereo in doubt; cis) | 
6 µM | CC(C)(C)[C@H]1CC[C@H](N(C(=O)c2ccc(Oc3ccccc3)cc2)c2ncc(C(=O)O)s2)CC1 (stereo in doubt; trans) | 
5 µM | C[C@H]1CC[C@H](N(C(=O)c2ccc(Oc3ccccc3)cc2)c2ncc(C(=O)O)s2)CC1 (stereo in doubt; trans) | 
4.7 µM | CC(C)(C)[C@H]1CC[C@@H](N(C(=O)c2ccc(Oc3ccccc3)cc2)c2nc(C(=O)O)cs2)CC1 (stereo in doubt; trans) | 
11 µM | C[C@@H]1CCCC[C@H]1N(C(=O)c1ccc(Oc2ccccc2)cc1)c1nc(C(=O)O)cs1 (stereo in doubt; trans) | 
5.4 µM | C[C@H]1CC[C@@H](N(C(=O)c2ccc(Oc3ccccc3)cc2)c2nc(C(=O)O)cs2)CC1 (stereo in doubt; trans) | 

Compound | IC50 [1] | other results
CC(C)N(C(=O)c1ccc(Oc2ccccc2)cc1)c1ncc(C(=O)O)s1 | > 50 µM | 
O=C(O)c1cnc(N(C(=O)c2ccc(Oc3ccccc3)cc2)C2CCS(=O)(=O)CC2)s1 | > 50 µM | 
O=C(Nc1nc(C(=O)O)cs1)c1ccc(Oc2ccccc2)cc1 | > 50 µM | 
CC(C)N(C(=O)c1ccc(Oc2ccccc2)cc1)c1nc(C(=O)O)cs1 | > 50 µM | 
O=C(Nc1ncc(C(=O)O)s1)c1ccc(Oc2ccccc2)cc1 | > 50 µM | 
